Data set [1] relates to Rattus norvegicus. Nature of the data set: Ex vivo inhibition of DPP4 in Sprague-Dawley rat plasma at 1 mg/kg, po after 6 hrs. It counts as functional. The gist of the method: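 Male SD rats, 6–7 weeks old, fasted at least 8 h, given a single oral dose of 1 mg/kg in 0.5% methylcellulose. Jugular blood taken before dosing and up to 10 h after. Plasma mixed 1:1 with 60 µM Gly-Pro-AMC. Initial rate taken from AMC fluorescence (ex 355/em 460 nm) at 37 °C. Percent inhibition calculated against basal activity.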

The nature of data set [2]: Oral bioavailability in Sprague-Dawley rat at 1 mg/5 ml/kg, po. To be noted: in vivo, 1 mg/kg. It counts as ADME, organism-based. The gist of the method:
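Male SD rats, 5–7 weeks old, fasted 24 h, n = 3 per route. Oral dose 1 mg/5 mL/kg in 0.5% methylcellulose. Slow iv bolus of 0.3 mg/2 mL/kg in saline via jugular vein. Jugular blood sampled from 0 to 24 h; plasma analysed by LC/MS/MS. F = (AUCpo/Dpo)/(AUCiv/Div) × 100.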

The species entered for data set [3] is Rattus norvegicus. As to the kind of experiment: animal or person. To be noted: Sprague-Dawley, Plasma, po, 10 h, read-out: Inhibition.
A short description of data set [4]: Stability in Tris buffer at pH 7.4. The data set is classed as physicochemical. The gist of the method:
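Compound at 1 mg/mL in 100 mM Tris buffer, pH 7.4, held at room temperature. Remaining parent measured by LC/MS peak area at 0, 2, 6 and 24 h. Half-life obtained from a linear first-order fit of log(peak area/time-zero area) against time.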

A short description of data set [5]: Drug level in blood of Sprague-Dawley rat at 1 mg/kg, po after 0.25 hrs in absence of glucuronidase. It counts as ADME, organism-based. More on the design: dose 1 mg/kg, route oral. Conditions: read-out: Drug uptake. The gist of the method:
(§1)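 Male SD rats, fasted 24 h, given a single oral dose of 1 mg/kg as a solution in 0.5% methylcellulose. Blood drawn from the jugular vein. Plasma protein precipitated with acetonitrile, supernatant evaporated and reconstituted in mobile phase, then analysed by LC/MS/MS with no β-glucuronidase/arylsulfatase step.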

Data set [6] in a line: Oral bioavailability in Sprague-Dawley rat at 10 mg/5 ml/kg, po. The data set is classed as ADME, organism-based. Conditions: in vivo, 10 mg/kg. The gist of the method: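 Male SD rats, 5–7 weeks old, fasted 24 h. Oral dose 10 mg/5 mL/kg in 0.5% methylcellulose compared with iv bolus of 0.3 mg/2 mL/kg in saline via jugular vein. Plasma sampled from 0 to 24 h and measured by LC/MS/MS. F calculated from dose-normalised AUC ratio, po over iv.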

Data set [7] addresses Dipeptidyl peptidase 4 (Rattus norvegicus) (UniProt P14740). As to the kind of experiment: Inhibition of DPP4 in rat liver microsomes in presence of UDPGA. To be noted: Microsome.
Data set [8] has as its system Rattus norvegicus. As to the kind of experiment: Effect on plasma glucose level in orally dosed Sprague-Dawley rat by OGTT assay. The data set is classed as functional, organism-based. The gist of the method: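 Male SD rats (400–460 g) fasted at least 20 h. Vehicle (0.5% methylcellulose) or drug at 0.01, 0.03 or 0.1 mg/kg given po at −30 min, then oral glucose 1 g/kg at 0 min. Tail blood taken at −5, 5, 10, 15, 30, 60 and 120 min. Plasma glucose read by glucose oxidase–peroxidase dye method. Mean ± SE, n = 8; Student's t-test vs vehicle.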

Data set [9] in a line: Drug level in blood of Sprague-Dawley rat at 1 mg/kg, po after 2 hrs in absence of glucuronidase. The data set is classed as ADME, organism-based. More on the design: dose 1 mg/kg, route oral. To be noted: read-out: Drug uptake. An outline of the steps: as §1
A short description of data set [10]: Drug level in blood of Sprague-Dawley rat at 1 mg/kg, po after 6 hrs in absence of glucuronidase. It counts as ADME, organism-based. More on the design: dose 1 mg/kg, route oral. Conditions: read-out: Drug uptake. An outline of the steps: as §1

Molecules are shown by their SMILES. The source made the active and inactive calls. The rule behind the calls is not given here.

Experimental findings from ChEMBL document CHEMBL1147184, “Design and synthesis of long-acting inhibitors of dipeptidyl peptidase IV” (Bioorg Med Chem, 2007) are described below.

The term bioavailability denotes dose-corrected exposure relative to a reference, in per cent. As usually defined, the half-life is how long it takes for the measured level to halve. High values mean slow decline, low ones rapid decline.

Chain of Dipeptidyl peptidase 4 (Rattus norvegicus) (P14740 whole entry, looked up): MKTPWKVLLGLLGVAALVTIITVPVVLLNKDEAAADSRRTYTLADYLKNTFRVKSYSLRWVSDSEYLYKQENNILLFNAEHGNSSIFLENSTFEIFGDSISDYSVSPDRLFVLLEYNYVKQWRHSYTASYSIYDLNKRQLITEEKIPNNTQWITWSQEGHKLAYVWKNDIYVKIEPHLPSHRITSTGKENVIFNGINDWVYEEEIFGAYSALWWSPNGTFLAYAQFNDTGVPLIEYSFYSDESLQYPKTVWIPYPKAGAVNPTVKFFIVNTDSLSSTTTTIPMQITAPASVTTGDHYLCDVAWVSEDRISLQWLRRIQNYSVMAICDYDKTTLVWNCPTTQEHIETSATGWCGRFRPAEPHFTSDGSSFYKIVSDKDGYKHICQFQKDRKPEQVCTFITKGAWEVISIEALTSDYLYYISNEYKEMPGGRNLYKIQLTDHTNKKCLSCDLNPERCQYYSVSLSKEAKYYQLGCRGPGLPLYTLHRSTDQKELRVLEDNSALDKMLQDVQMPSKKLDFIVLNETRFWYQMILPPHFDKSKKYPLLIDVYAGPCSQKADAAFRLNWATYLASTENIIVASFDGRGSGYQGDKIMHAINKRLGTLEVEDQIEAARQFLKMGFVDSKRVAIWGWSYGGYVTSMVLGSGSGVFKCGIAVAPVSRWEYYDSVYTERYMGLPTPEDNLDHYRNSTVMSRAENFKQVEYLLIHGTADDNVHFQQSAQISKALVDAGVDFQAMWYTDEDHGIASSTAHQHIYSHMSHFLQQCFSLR

Turning to `COc1c(O)ccc(C)c1[C@@H]1CN[C@H](C(=O)N2CCC[C@H]2C#N)C1`, the inhibition in vivo at 1 mg/kg in data set [1] was determined as 94%; in data set [3], 86%. In [2], the bioavailability was found to be 2%.
Consider `CC(C)C[C@@H]1CN[C@H](C(=O)N2CCC[C@H]2C#N)C1`, for which the inhibition in vivo at 1 mg/kg in data set [1] stood at 40%.
In data set [1], `N#C[C@@H]1CCCN1C(=O)[C@@H]1C[C@H](c2ccccc2)CN1` yielded an inhibition in vivo at 1 mg/kg of 60%.
On the same count and under the same terms, the value for `C=CC[C@@H]1CN[C@H](C(=O)N2CCC[C@H]2C#N)C1` was 38%; that for `C=C(C)C[C@@H]1CN[C@H](C(=O)N2CCC[C@H]2C#N)C1` was 27%.
For `COc1cc(O)cc(OC)c1[C@@H]1CN[C@H](C(=O)N2CCC[C@H]2C#N)C1`, the inhibition in vivo at 1 mg/kg in [1] came out at 81%; in data set [3], 66%. In addition, the half-life in data set [4] was 59 h.
Turning to `N#C[C@@H]1CCCN1C(=O)[C@@H]1C[C@H](c2ccc(O)cc2)CN1`, the inhibition in vivo at 1 mg/kg in data set [1] is 85%. The compound further had a half-life in [4] of 21 h.
`COc1cc(O)cc(C)c1[C@@H]1CN[C@H](C(=O)N2CCC[C@H]2C#N)C1`: the inhibition in vivo at 1 mg/kg was 90% in [1] and 73% in data set [3]. In addition, the concentration at 0.25 h in [5] came out at 0.49 ng/mL. For the same compound, in [6], the bioavailability amounted to 0.1%. In data set [4], this compound gave a half-life of 49 h. For the same compound, the result in data set [7] was Active.
In [1], `CCC[C@@H]1CN[C@H](C(=O)N2CCC[C@H]2C#N)C1` displayed an inhibition in vivo at 1 mg/kg of 50%.
In turn, `N#C[C@@H]1CCCN1C(=O)[C@@H]1C[C@H](c2ccccc2O)CN1` had an inhibition in vivo at 1 mg/kg in data set [1] of 43%. The half-life in data set [4] was 3.2 h.
For `N#C[C@@H]1CCCN1C(=O)[C@@H]1C[C@H](c2cccc(O)c2)CN1`, in that order: 77% and 20 h.
For `CCOc1cc(O)cc(OCC)c1[C@@H]1CN[C@H](C(=O)N2CCC[C@H]2C#N)C1`, the inhibition in vivo at 1 mg/kg in data set [1] is 79%; in data set [3], 50%.
In the case of `Cc1ccc(O)c(C)c1[C@@H]1CN[C@H](C(=O)N2CCC[C@H]2C#N)C1`, the inhibition in vivo at 1 mg/kg in [1] stood at 95%; in data set [3] it was 83%. This compound showed a half-life in data set [4] of 65 h. In addition, the Activity entry in [8] is “Dose-dependent effect”.
Compound `N#C[C@@H]1CCCN1C(=O)[C@@H]1C[C@H](C2CCCCC2)CN1` displayed an inhibition in vivo at 1 mg/kg in [1] of 38%.
`N#C[C@@H]1CCCN1C(=O)[C@@H]1CCCN1`: in data set [1], the inhibition in vivo at 1 mg/kg was 20%.
Regarding `Cc1cccc(C)c1[C@@H]1CN[C@H](C(=O)N2CCC[C@H]2C#N)C1`, the inhibition in vivo at 1 mg/kg in [1] was found to be 91%.
On to `Cc1cc(O)cc(C)c1[C@@H]1CN[C@H](C(=O)N2CCC[C@H]2C#N)C1`, for which the inhibition in vivo at 1 mg/kg in data set [1] stood at 88%; in data set [3], 57%. The half-life in [4] was 31 h. Moreover, the bioavailability in data set [2] worked out at 3%.
`Cc1cc(C)c([C@@H]2CN[C@H](C(=O)N3CCC[C@H]3C#N)C2)c(C)c1O`: the concentration at 2 h in data set [9] was found to be 0.65 ng/mL. The inhibition in vivo at 1 mg/kg in data set [1] was determined as 39%. Moreover, in data set [10], the concentration at 6 h is 0.95 ng/mL. Also, the concentration at 0.25 h in [5] came to 9.7 ng/mL. Besides, the half-life in data set [4] is 40 h.
`CCc1cc(O)cc(C)c1[C@@H]1CN[C@H](C(=O)N2CCC[C@H]2C#N)C1`: the inhibition in vivo at 1 mg/kg in data set [1] stood at 86%. In data set [4], this compound showed a half-life of 39 h.
`N#C[C@@H]1CCCN1C(=O)[C@@H]1C[C@@H](c2ccccc2)CN1`: the inhibition in vivo at 1 mg/kg in data set [1] stood at 17%.
Consider `N#C[C@@H]1CCCN1C(=O)[C@@H]1C[C@H](C2C3CC4CC(C3)CC2C4)CN1` (stereo not given in full), for which, in data set [1], the inhibition in vivo at 1 mg/kg came to 47%.
